Measurements reported in ChEMBL document CHEMBL1125621, “Muscarinic receptor binding and activation of second messengers by substituted N-methyl-N-[4-(1-azacycloalkyl)-2-butynyl]acetamides” (1991).
Calls of active or inactive are those of the source.

Columns and labels:
[1] = target: T1, Muscarinic acetylcholine receptor (Rattus norvegicus) (UniProt P08482+P08483+P08485+P08911+P10980); assay: Evaluated for displacement of [3H]oxotremorine-M binding ([3H]OXO-M) at muscarinic acetylcholine receptor in rat forebrain membranes; assay type: cell membranes; set-up: concentration or dose not given beside the values; conditions: Membrane
Procedure, shortened: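 Sprague-Dawley rat forebrain membranes. Incubated with 2.7 nM [3H]Oxo-M in 50 mM NaPO4, 2 mM MgCl2, pH 7.4, 20 min at 37 °C. Filtered on glass fiber presoaked in 0.05% polyethylenimine. Nonspecific binding defined with 1 μM atropine. Single concentration 1 μM, triplicate, averaged over two to five trials. Read-out is percent displacement of specific binding.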

[2] = target: T1, Muscarinic acetylcholine receptor (Rattus norvegicus); assay: Displacement of [3H]N-methylscopolamine ([3H]NMS) binding at muscarinic acetylcholine receptor in rat cerebral cortical membranes; assay type: cell membranes; set-up: concentration or dose not given beside the values; conditions: Membrane
Procedure, shortened: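 Rat (Sprague-Dawley, either sex, 200 g) forebrain membranes, homogenized and washed in 50 mM sodium phosphate pH 7.4. 200-300 μg membrane incubated with 0.5 nM [3H]NMS plus compound (single concentration, 100 μM) in phosphate-buffered saline, 60 min at 37 °C. Filtered on glass fiber, scintillation counted. Nonspecific binding defined with 1 μM atropine. Triplicate. Reported as percent displacement.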

[3] = target: Muscarinic acetylcholine receptor M3 (Mus musculus) (UniProt Q9ERZ3); assay: Increase in phosphoinositide (PI) metabolism in A9L-cholinergic receptor, muscarinic 3 expressing cells was measured at 100 uMolar; assay type: functional; conditions: 100 uM
Sequence of Muscarinic acetylcholine receptor M3 (Mus musculus) (Q9ERZ3 whole entry): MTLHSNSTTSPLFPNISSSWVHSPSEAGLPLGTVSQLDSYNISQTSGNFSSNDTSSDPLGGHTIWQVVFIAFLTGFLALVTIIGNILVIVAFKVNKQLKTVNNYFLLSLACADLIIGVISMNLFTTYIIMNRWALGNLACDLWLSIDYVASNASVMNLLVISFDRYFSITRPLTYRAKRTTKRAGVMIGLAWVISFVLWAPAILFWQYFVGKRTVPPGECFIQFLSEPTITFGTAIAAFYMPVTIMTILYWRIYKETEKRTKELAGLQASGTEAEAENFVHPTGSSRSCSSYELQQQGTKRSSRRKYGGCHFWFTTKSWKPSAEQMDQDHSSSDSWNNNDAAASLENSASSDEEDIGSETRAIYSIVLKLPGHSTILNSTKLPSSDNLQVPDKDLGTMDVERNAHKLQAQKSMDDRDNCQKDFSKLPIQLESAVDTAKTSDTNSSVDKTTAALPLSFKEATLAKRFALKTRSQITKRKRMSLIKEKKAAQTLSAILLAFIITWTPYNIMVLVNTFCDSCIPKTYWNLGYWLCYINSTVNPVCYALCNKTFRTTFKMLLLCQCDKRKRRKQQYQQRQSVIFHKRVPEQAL
Procedure, shortened: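 A9L fibroblasts transfected with m3 receptor, grown in DMEM with 10% newborn calf serum. Labeled overnight with [3H]myo-inositol, preincubated 5 min at 37 °C in 10 mM LiCl DMEM-Hepes. Compound at 100 μM final, 30 min at 37 °C. Labeled inositol phosphates extracted by ion exchange. Result expressed as percent of the oxotremorine-M response, duplicate determinations.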

A9 [4] = assay: The increase in phosphoinositide (PI) metabolism in A9L-m1 cells was measured at 100 uM; i = inactive; assay type: functional, cell-based; conditions: Mus musculus
Procedure, shortened: (§1)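 A9L fibroblasts transfected with m1 or m3 receptor, grown in DMEM with 10% newborn calf serum. Labeled overnight with [³H]myo-inositol, preincubated 5 min at 37 °C in 10 mM LiCl in DMEM-Hepes, then exposed to compound at 100 μM final for 30 min. Inositol phosphates extracted by ion exchange. Result expressed as percent of Oxo-M response; duplicate determinations.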

[5] = The percent inhibition of cyclic AMP(cAMP) formation in NG108-15 cells expressed in m40AChR was measured; i=inactive (< 2%); conditions: Mus musculus
A9 [6] = assay: Increase in phosphoinositide (PI) metabolism in A9L-m1 cells at 100 uM.; assay type: functional, Mus musculus
[7] = target: T1, Muscarinic acetylcholine receptor (Rattus norvegicus); assay: compound was evaluated for displacement of [3H]oxotremorine-M binding ([3H]OXO-M) at muscarinic acetylcholine receptor in rat forebrain membranes; i = inactive (< 1%); assay type: cell membranes; conditions: Membrane
Procedure, shortened: (§2)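 Forebrain membranes from Sprague-Dawley rats, prepared in 50 mM sodium phosphate pH 7.4. Incubated with 2.7 nM [³H]Oxo-M and test compound at a single concentration of 1 μM in 50 mM NaPO₄, 2 mM MgCl₂, pH 7.4, 20 min at 37 °C. Filters presoaked in polyethylenimine; nonspecific binding with 1 μM atropine. Percent displacement, mean of two to five trials.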

[8] = The percent inhibition of cyclic AMP(cAMP) formation in NG108-15 cells at 100 uM.; conditions: Mus musculus
A9 [9] = assay: The increase in phosphoinositide (PI) metabolism in A9L-m3 cells was measured at 100 uM; i = inactive; assay type: functional, cell-based; conditions: Mus musculus; procedure, shortened: as §1
[10] = target: T1, Muscarinic acetylcholine receptor (Rattus norvegicus); assay: compound was evaluated for displacement of [3H]N-methylscopolamine ([3H]NMS) binding at muscarinic acetylcholine receptor in rat cerebral cortical membranes; i = inactive (< 1%); assay type: cell membranes; conditions: Membrane
Procedure, shortened: (§3)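 Rat cerebral cortical membranes, 200-300 μg per tube, incubated with 0.5 nM [³H]NMS and test compound at a single concentration of 100 μM in phosphate-buffered saline, 60 min at 37 °C. Glass fiber filtration and scintillation counting. Nonspecific binding taken with 1 μM atropine and subtracted. Triplicates; result given as percent displacement of specific binding.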

[11] = target: T2, cyclic AMP phosphoprotein (Rattus norvegicus) (UniProt Q712U5); assay: The percent inhibition of cyclic AMP(cAMP) formation in NG108-15 cells expressed in m40AChR was measured; assay type: functional, cell-based; conditions: concentration not given here
T2 sequence (whole entry): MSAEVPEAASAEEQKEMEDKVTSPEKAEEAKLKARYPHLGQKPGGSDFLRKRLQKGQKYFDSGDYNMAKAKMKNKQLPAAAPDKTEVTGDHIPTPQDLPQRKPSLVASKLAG
Procedure, shortened: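 NG108-15 cells expressing m4 receptors; compound at 100 μM. Cyclic AMP inhibition expressed as percent of Oxo-M (100%), average of two or three trials.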

[12] = target: T1, Muscarinic acetylcholine receptor (Rattus norvegicus); assay: Compound was evaluated for displacement of [3H]oxotremorine-M binding ([3H]OXO-M) at muscarinic acetylcholine receptor in rat forebrain membranes; assay type: cell membranes; conditions: Membrane; procedure, shortened: as §2
[13] = target: T1, Muscarinic acetylcholine receptor (Rattus norvegicus); assay: Compound was evaluated for displacement of [3H]N-methylscopolamine ([3H]NMS) binding at muscarinic acetylcholine receptor in rat cerebral cortical membranes; assay type: cell membranes; conditions: Membrane; procedure, shortened: as §3

SMILES	Displacement [1] [%]	Displacement [2] [%]	PI turnover [3]	inhibition [5]	PI turnover (A9 [6])	inhibition [8] [%]	further results
CC(=O)N(C)CC#CCN1CCCCC1	68.9	83.4	5.6	inactive	–	–	PI turnover (A9 [4]): inactive
CC(=O)N(C)CC#CCN1CCC(OC(=O)c2ccccc2)C1.O=C(O)C(=O)O (centres undefined)	39.1	57.4	4	inactive	1.4	–	–
CC(=O)N(C)CC#CCN1CCC(CCO)CC1.O=C(O)C(=O)O	11	16.3	–	inactive	3.3	–	–
CC(=O)N(C)CC#CCN1CCN(C(C)=O)CC1.O=C(O)C(=O)O	–	59.2	3.1	inactive	1	–	Displacement [7]: inactive
COC[C@@H]1CCCN1CC#CCN(C)C(C)=O.O=C(O)C(=O)O	–	52	5.5	–	6.2	15.4	–
CC(=O)N(C)CC#CCN1CCN(CCO)CC1	22.3	9.3	–	inactive	–	–	PI turnover (A9 [9]): inactive; PI turnover (A9 [4]): inactive
CC(=O)N(C)CC#CCN1CCC(F)C1.O=C(O)C(=O)O (centres undefined)	38.1	29	7.9	–	11.3	8.9	–
CC(=O)N(C)CC#CCN1CCC[C@H]1CO.O=C(O)C(=O)O	25	33.1	4.7	inactive	5.1	–	–
CC(=O)N(C)CC#CCN1CCC(F)CC1	–	18.8	–	–	–	–	–
CC(=O)N(C)CC#CCN1CCC(C(=O)O)CC1	26.8	–	5.2	–	–	17.5	Displacement [10]: inactive; PI turnover (A9 [4]): inactive
CC(=O)N(C)CC#CCN1CCC[C@H]1CF.O=C(O)C(=O)O	50.5	53.8	10.6	–	11.1	–	inhibition [11]: 62.4%
CC(=O)N(C)CC#CCN1CCC[C@@H]1CO.O=C(O)C(=O)O	39.7	56.2	4.8	inactive	2.6	–	–
CC(=O)N(C)CC#CCN1CCCCC1CO.O=C(O)C(=O)O (centres undefined)	20.4	31.2	12.5	inactive	7.3	–	–
CCOC(=O)C1CCCCN1CC#CCN(C)C(C)=O.O=C(O)C(=O)O (centres undefined)	24.9	5.8	15.2	–	12.8	44.1	–
CCOC(=O)C1CCCN(CC#CCN(C)C(C)=O)C1.O=C(O)C(=O)O (centres undefined)	31.2	39.8	12.9	–	6.6	23.6	–
CC(=O)N(C)CC#CCN1CCC[C@@H]1CF.O=C(O)C(=O)O	61.5	67.2	10.4	–	7.2	38.6	–
O=C1CCCN1CC#CCN1CCCC1	–	–	35.6	–	–	–	–
CC(=O)N(C)CC#CCN1CCC(OS(=O)(=O)c2ccc(C)cc2)C1.O=C(O)C(=O)O (centres undefined)	64.8	51.6	23.1	–	23.1	83.6	–
CC(=O)N(C)CC#CCN1CCC(O)CC1	9.2	3.8	2.6	–	–	–	PI turnover (A9 [4]): inactive
CC(=O)N(C)CC#CCN1CCCC1	94.7	89.4	41.6	–	52.5	100	–
CC(=O)N(C)CC#CCN1CCNCC1.O=C(O)C(=O)O	33.8	51.2	12	–	18.2	16.8	–
CC(=O)N(C)CC#CCN1CCCC(CO)C1 (centres undefined)	22.4	45	2.8	–	–	–	PI turnover (A9 [4]): inactive
CC(=O)N(C)CC#CCN1CCCC(O)C1 (centres undefined)	9.1	21.7	4.9	–	–	3.4	PI turnover (A9 [4]): inactive
CC(=O)N(C)CC#CCN1CCC1.O=C(O)C(=O)O	94	38	59.8	–	61.3	95.7	–
C[N+](C)(C)CCOC(N)=O	–	–	86.1	–	–	–	–
CC(=O)N(C)CC#CCN1CCC(O)C1.O=C(O)C(=O)O (centres undefined)	39.9	21.5	7.4	–	17.1	22.5	–
CCOC(=O)C1CCN(CC#CCN(C)C(C)=O)CC1.O=C(O)C(=O)O	32.1	47.5	8.8	inactive	3.3	–	–
CC(=O)OC[C@H]1CCCN1CC#CCN(C)C(C)=O	–	–	2.6	inactive	–	–	Displacement [12]: 42.1%; Displacement [13]: 61.6%; PI turnover (A9 [4]): inactive
CC(=O)N(C)CC#CCN1CCC(CO)CC1.O=C(O)C(=O)O	14.7	10.2	16	–	8.8	4.8	–
CC(=O)N(C)CC#CCN1CCC(OS(C)(=O)=O)C1.O=C(O)C(=O)O (centres undefined)	25.2	20.2	17.2	–	10.4	38.5	–
